# Measurements: ChEMBL document CHEMBL1123041, “Synthesis of new bis(aminoethanethiol) (BAT) derivatives: possible ligands for 99mTc brain imaging agents” (J Med Chem, 1985)
# Tests used:
# [1] = system: Rattus norvegicus; assay: Biodistribution in Sprague-Dawley rat kidneys(2) 15 minutes after intravenous administration, [99mTc]/[125I] IAP ratio); format: ADME, organism-based, Kidney; settings: in vivo, 0.25 h
# Outline: (§1)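 99mTc complex and [125I]iodoantipyrine were co-injected iv into rats. Rats were killed by cardiectomy at 2 or 15 min, and organs were excised, weighed and gamma-counted in two channels with spillover correction. The ratio is 99mTc percent dose divided by 125I percent dose in the same organ, averaged over three rats. Radiochemical purity of the complexes was >95% by reversed-phase HPLC.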
# [2] = system: Rattus norvegicus; assay: Biodistribution in Sprague-Dawley rat skin 2 minutes after intravenous administration, [99mTc]/[125I] IAP ratio); format: ADME, organism-based, Zone of skin; settings: in vivo; outline: as §1
# [3] = system: Rattus norvegicus; assay: Biodistribution in Sprague-Dawley rat small intestine 15 minutes after intravenous administration, [99mTc]/[125I] IAP ratio); format: ADME, organism-based; settings: in vivo, 0.25 h; outline: as §1
# [4] = system: Rattus norvegicus; assay: Biodistribution in Sprague-Dawley rat small intestine 2 minutes after intravenous administration, [99mTc]/[125I] IAP ratio); format: ADME, organism-based; settings: in vivo; outline: as §1
# [5] = system: Rattus norvegicus; assay: Biodistribution in Sprague-Dawley rat spleen 15 minutes after intravenous administration, [99mTc]/[125I] IAP ratio); format: ADME, organism-based; settings: in vivo, 0.25 h; outline: as §1
# [6] = system: Rattus norvegicus; assay: Biodistribution in Sprague-Dawley rat spleen 2 minutes after intravenous administration, [99mTc]/[125I] IAP ratio); format: ADME, organism-based; settings: in vivo; outline: as §1
# [7] = system: Rattus norvegicus; assay: Biodistribution in Sprague-Dawley rat thyroid 15 minutes after intravenous administration, [99mTc]/[125I] IAP ratio); format: ADME, organism-based, Thyroid gland; settings: in vivo, 0.25 h; outline: as §1
# [8] = system: Rattus norvegicus; assay: Biodistribution in Sprague-Dawley rat thyroid 2 minutes after intravenous administration, [99mTc]/[125I] IAP ratio); format: ADME, organism-based, Thyroid gland; settings: in vivo; outline: as §1
# [9] = system: Rattus norvegicus; assay: Compound was evaluated for the biodistribution in Sprague-Dawley rats in muscle 15 minutes after intravenous administration, [99mTc]/[125I] IAP ratio); format: ADME, organism-based, Muscle tissue; settings: in vivo, 0.25 h; outline: as §1
# [10] = system: Rattus norvegicus; assay: Biodistribution in Sprague-Dawley rat blood 15 minutes after intravenous administration, [99mTc]/[125I] IAP ratio); format: ADME, organism-based; settings: in vivo, 0.25 h; outline: as §1
# [11] = system: Rattus norvegicus; assay: Biodistribution in Sprague-Dawley rat blood 2 minutes after intravenous administration, [99mTc]/[125I] IAP ratio); format: ADME, organism-based; settings: in vivo; outline: as §1
# [12] = system: Rattus norvegicus; assay: Biodistribution in Sprague-Dawley rat brain 15 minutes after intravenous administration, [99mTc]/[125I] IAP ratio); format: ADME, organism-based; settings: in vivo, 0.25 h; outline: as §1
# [13] = system: Rattus norvegicus; assay: Biodistribution in Sprague-Dawley rat brain 2 minutes after intravenous administration, [99mTc]/[125I] IAP ratio); format: ADME, organism-based; settings: in vivo; outline: as §1
# [14] = system: Rattus norvegicus; assay: Biodistribution in Sprague-Dawley rat heart 15 minutes after intravenous administration, [99mTc]/[125I] IAP ratio); format: ADME, organism-based; settings: in vivo, 0.25 h; outline: as §1
# [15] = system: Rattus norvegicus; assay: Biodistribution in Sprague-Dawley rat heart 2 minutes after intravenous administration, [99mTc]/[125I] IAP ratio); format: ADME, organism-based; settings: in vivo; outline: as §1
# [16] = system: Rattus norvegicus; assay: Biodistribution in Sprague-Dawley rat stomach 15 minutes after intravenous administration, [99mTc]/[125I] IAP ratio); format: ADME, organism-based; settings: in vivo, 0.25 h; outline: as §1
# [17] = system: Rattus norvegicus; assay: Biodistribution in Sprague-Dawley rat stomach 2 minutes after intravenous administration, [99mTc]/[125I] IAP ratio); format: ADME, organism-based; settings: in vivo; outline: as §1
# [18] = system: Rattus norvegicus; assay: Biodistribution in Sprague-Dawley rat kidneys(2) 2 minutes after intravenous administration, [99mTc]/[125I] IAP ratio); format: ADME, organism-based, Kidney; settings: in vivo; outline: as §1
# [19] = system: Rattus norvegicus; assay: Biodistribution in Sprague-Dawley rat liver 15 minutes after intravenous administration, [99mTc]/[125I] IAP ratio); format: ADME, organism-based; settings: in vivo, 0.25 h; outline: as §1
# [20] = system: Rattus norvegicus; assay: Biodistribution in Sprague-Dawley rat liver 2 minutes after intravenous administration, [99mTc]/[125I] IAP ratio); format: ADME, organism-based; settings: in vivo; outline: as §1
# [21] = system: Rattus norvegicus; assay: Biodistribution in Sprague-Dawley rat lungs(2) 15 minutes after intravenous administration, [99mTc]/[125I] IAP ratio); format: ADME, organism-based, Lung; settings: in vivo, 0.25 h; outline: as §1
# [22] = system: Rattus norvegicus; assay: Biodistribution in Sprague-Dawley rat lungs(2) 2 minutes after intravenous administration, [99mTc]/[125I] IAP ratio); format: ADME, organism-based, Lung; settings: in vivo; outline: as §1
# [23] = system: Rattus norvegicus; assay: Biodistribution in Sprague-Dawley rat muscle 2 minutes after intravenous administration, [99mTc]/[125I] IAP ratio); format: ADME, organism-based, Muscle tissue; settings: in vivo; outline: as §1
# [24] = system: Rattus norvegicus; assay: Biodistribution in Sprague-Dawley rat skin 15 minutes after intravenous administration, [99mTc]/[125I] IAP ratio); format: ADME, organism-based, Zone of skin; settings: in vivo, 0.25 h; outline: as §1
# [25] = Partition coefficient was determined at pH 7.0.; format: ADME; settings: octanol/water
# Outline: (§2)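 99mTc-labelled BAT complex shaken with 3 g each of 1-octanol and 0.1 M phosphate buffer (pH 7.0), vortexed 3 min at room temperature, centrifuged 5 min. Two 0.5 g samples per layer counted in a well counter; PC = cpm/g octanol over cpm/g buffer. Octanol layer repartitioned until values were consistent; usually repeated three times.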
# [26] = species: Homo sapiens; assay: The human serum protein binding activity was determined; format: functional
# Outline: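 Equilibrium dialysis: 0.4 mL pooled human serum against 0.4 mL 0.15 M phosphate buffer pH 7.4 containing 99mTc complex (~0.025 μCi), rotated 18 h at 37 °C. Both sides weighed and counted; percent free = buffer/serum radioactivity concentration ratio × 100. Membrane counted afterwards to check membrane binding.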
# [27] = system: Rattus norvegicus; assay: Biodistribution in Sprague-Dawley rat skin 2 minutes after intravenous administration, [99mTc]/[125I]IAP ratio); format: ADME, organism-based, Zone of skin; settings: in vivo; outline: as §1
# [28] = system: Rattus norvegicus; assay: Biodistribution in Sprague-Dawley rat small intestine 15 minutes after intravenous administration, [99mTc]/[125I]IAP ratio); format: ADME, organism-based; settings: in vivo, 0.25 h; outline: as §1
# [29] = system: Rattus norvegicus; assay: Biodistribution in Sprague-Dawley rat small intestine 2 minutes after intravenous administration, [99mTc]/[125I]IAP ratio); format: ADME, organism-based; settings: in vivo; outline: as §1
# [30] = system: Rattus norvegicus; assay: Biodistribution in Sprague-Dawley rat spleen 15 minutes after intravenous administration, [99mTc]/[125I]IAP ratio); format: ADME, organism-based; settings: in vivo, 0.25 h; outline: as §1
# [31] = system: Rattus norvegicus; assay: Biodistribution in Sprague-Dawley rat spleen 2 minutes after intravenous administration, [99mTc]/[125I]IAP ratio); format: ADME, organism-based; settings: in vivo; outline: as §1
# [32] = system: Rattus norvegicus; assay: Biodistribution in Sprague-Dawley rat stomach 2 minutes after intravenous administration, [99mTc]/[125I]IAP ratio); format: ADME, organism-based; settings: in vivo; outline: as §1
# [33] = system: Rattus norvegicus; assay: Biodistribution in Sprague-Dawley rat thyroid 2 minutes after intravenous administration, [99mTc]/[125I]IAP ratio); format: ADME, organism-based, Thyroid gland; settings: in vivo; outline: as §1
# [34] = system: Rattus norvegicus; assay: Biodistribution in Sprague-Dawley rats heart 15 minutes after intravenous administration, [99mTc]/[125I]IAP ratio); format: ADME, organism-based; settings: in vivo, 0.25 h; outline: as §1
# [35] = system: Rattus norvegicus; assay: Biodistribution in Sprague-Dawley rat blood 15 minutes after intravenous administration, [99mTc]/[125I]IAP ratio); format: ADME, organism-based; settings: in vivo, 0.25 h; outline: as §1
# [36] = system: Rattus norvegicus; assay: Biodistribution in Sprague-Dawley rat brain 15 minutes after intravenous administration, [99mTc]/[125I]IAP ratio); format: ADME, organism-based; settings: in vivo, 0.25 h; outline: as §1
# [37] = system: Rattus norvegicus; assay: Biodistribution in Sprague-Dawley rat brain 2 minutes after intravenous administration, [99mTc]/[125I]IAP ratio); format: ADME, organism-based; settings: in vivo; outline: as §1
# [38] = system: Rattus norvegicus; assay: Biodistribution in Sprague-Dawley rat heart 2 minutes after intravenous administration, [99mTc]/[125I]IAP ratio); format: ADME, organism-based; settings: in vivo; outline: as §1
# [39] = system: Rattus norvegicus; assay: Biodistribution in Sprague-Dawley rat stomach 15 minutes after intravenous administration, [99mTc]/[125I]IAP ratio); format: ADME, organism-based; settings: in vivo, 0.25 h; outline: as §1
# [40] = system: Rattus norvegicus; assay: Biodistribution in Sprague-Dawley rat kidneys(2) 15 minutes after intravenous administration, [99mTc]/[125I]IAP ratio); format: ADME, organism-based, Kidney; settings: in vivo, 0.25 h; outline: as §1
# [41] = system: Rattus norvegicus; assay: Biodistribution in Sprague-Dawley rat kidneys(2) 2 minutes after intravenous administration, [99mTc]/[125I]IAP ratio); format: ADME, organism-based, Kidney; settings: in vivo; outline: as §1
# [42] = system: Rattus norvegicus; assay: Biodistribution in Sprague-Dawley rat liver 15 minutes after intravenous administration, [99mTc]/[125I]IAP ratio); format: ADME, organism-based; settings: in vivo, 0.25 h; outline: as §1
# [43] = system: Rattus norvegicus; assay: Biodistribution in Sprague-Dawley rat liver 2 minutes after intravenous administration, [99mTc]/[125I]IAP ratio); format: ADME, organism-based; settings: in vivo; outline: as §1
# [44] = system: Rattus norvegicus; assay: Biodistribution in Sprague-Dawley rat lungs(2) 15 minutes after intravenous administration, [99mTc]/[125I]IAP ratio); format: ADME, organism-based, Lung; settings: in vivo, 0.25 h; outline: as §1
# [45] = system: Rattus norvegicus; assay: Biodistribution in Sprague-Dawley rat lungs(2) 2 minutes after intravenous administration, [99mTc]/[125I]IAP ratio); format: ADME, organism-based, Lung; settings: in vivo; outline: as §1
# [46] = system: Rattus norvegicus; assay: Biodistribution in Sprague-Dawley rat muscle 15 minutes after intravenous administration, [99mTc]/[125I]IAP ratio); format: ADME, organism-based, Muscle tissue; settings: in vivo, 0.25 h; outline: as §1
# [47] = system: Rattus norvegicus; assay: Biodistribution in Sprague-Dawley rat muscle 2 minutes after intravenous administration, [99mTc]/[125I]IAP ratio); format: ADME, organism-based, Muscle tissue; settings: in vivo; outline: as §1
# [48] = system: Rattus norvegicus; assay: Biodistribution in Sprague-Dawley rat skin 15 minutes after intravenous administration, [99mTc]/[125I]IAP ratio); format: ADME, organism-based, Zone of skin; settings: in vivo, 0.25 h; outline: as §1
# [49] = Partition coefficient was determined atpH 7.0.; format: ADME; settings: octanol/water, pH 7; outline: as §2
# [50] = system: Rattus norvegicus; assay: Biodistribution in Sprague-Dawley rat blood 2 minutes after intravenous administration, [99mTc]/[125I]IAP ratio); format: ADME, organism-based; settings: in vivo; outline: as §1
# [51] = system: Rattus norvegicus; assay: Biodistribution in Sprague-Dawley rat thyroid 15 minutes after intravenous administration, [99mTc]/[125I]IAP ratio); format: ADME, organism-based, Thyroid gland; settings: in vivo, 0.25 h; outline: as §1
smiles,measurement,setting,value
CC(C)(S)CNCC(CN)NCC(C)(C)S.Cl.Cl.Cl (configuration not stated),Dose,[1],2.47%
same,Dose,[2],8.84%
same,Dose,[3],11.8%
same,Dose,[4],5.09%
same,Dose,[5],0.206%
same,Dose,[6],0.274%
same,Dose,[7],0.045%
same,Dose,[8],0.124%
same,Dose,[9],18.5%
same,Dose,[10],8.07%
same,Dose,[11],13.6%
same,Dose,[12],0.288%
same,Dose,[13],1.28%
same,Dose,[14],0.375%
same,Dose,[15],1.08%
same,Dose,[16],5.24%
same,Dose,[17],2.23%
same,Dose,[18],3.57%
same,Dose,[19],22.7%
same,Dose,[20],21.7%
same,Dose,[21],1.57%
same,Dose,[22],3.08%
same,Dose,[23],9.19%
same,Dose,[24],9.43%
same,Partition coefficient,[25],46.8
same,Free,[26],46.2%
CC(C)(S)CNCC(CO)NCC(C)(C)S.Cl.Cl (configuration not stated),Dose,[27],6.72%
same,Dose,[28],19.5%
same,Dose,[29],4.46%
same,Dose,[30],0.309%
same,Dose,[31],0.349%
same,Dose,[32],1.12%
same,Dose,[33],0.088%
same,Dose,[34],0.3%
same,Dose,[35],9.14%
same,Dose,[36],0.15%
same,Dose,[37],0.24%
same,Dose,[38],0.887%
same,Dose,[39],0.85%
same,Dose,[40],2.39%
same,Dose,[41],2.21%
same,Dose,[42],16.8%
same,Dose,[43],16.7%
same,Dose,[44],1.31%
same,Dose,[45],2.27%
same,Dose,[46],14.9%
same,Dose,[47],13.4%
same,Dose,[48],6.53%
same,Partition coefficient,[49],64.5
same,Free,[26],42.5%
same,Dose,[50],18.1%
same,Dose,[51],0.053%
